The results in this text go back to PMC5028280 (Neuropharmacology, 2016).

pEC50, pIC50, pKi: −log10 of the molar value. Like-named read-outs stand apart in the source and are kept apart here.

The target of one data set is hERG (Homo sapiens, UniProt Q12809). The experiment in a line: hERG channel assay. It is filed as cell-based.
Data set [1] concerns male ICR mice. The experiment in a line: Functional observational battery. The class given is in vivo, mouse. The conditions noted are these: i.v.; for FOB Home cage activity: doses with significant differences vs vehicle: CNS Activity domain, ↓ decrease vs vehicle, N = 6/dose; for FOB Muscle tone: doses with significant differences vs vehicle / FOB Posture: doses with significant differences vs vehicle / FOB Forelimb placing: doses with significant differences vs vehicle / FOB Gait: doses with significant differences vs vehicle: Muscle tone/Equilibrium domain; for FOB Approach response: doses with significant differences vs vehicle / FOB Startle response: doses with significant differences vs vehicle: Sensorimotor Reactivity domain. Put shortly: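 Male ICR mice, each given one dose only, n=6 per dose; housed at 20–22°C on a 12-h light/dark cycle with food ad libitum. Approach and startle after observer interference were scored as categorical measures. Each compound's vehicle group was pooled into one vehicle group, and each dose was compared with it. Tests: Fisher's exact (categorical), Kruskal-Wallis (ordinal), one-way ANOVA (continuous).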

In another data set the target is 5-HT6 (Homo sapiens, UniProt P50406). The experiment in a line: NIMH PDSP secondary binding assay, 5-HT6. The note with it: read-out: 5-HT6 binding affinity Ki; mean of 3 replications.
Chain of 5-HT6 (P50406 whole entry): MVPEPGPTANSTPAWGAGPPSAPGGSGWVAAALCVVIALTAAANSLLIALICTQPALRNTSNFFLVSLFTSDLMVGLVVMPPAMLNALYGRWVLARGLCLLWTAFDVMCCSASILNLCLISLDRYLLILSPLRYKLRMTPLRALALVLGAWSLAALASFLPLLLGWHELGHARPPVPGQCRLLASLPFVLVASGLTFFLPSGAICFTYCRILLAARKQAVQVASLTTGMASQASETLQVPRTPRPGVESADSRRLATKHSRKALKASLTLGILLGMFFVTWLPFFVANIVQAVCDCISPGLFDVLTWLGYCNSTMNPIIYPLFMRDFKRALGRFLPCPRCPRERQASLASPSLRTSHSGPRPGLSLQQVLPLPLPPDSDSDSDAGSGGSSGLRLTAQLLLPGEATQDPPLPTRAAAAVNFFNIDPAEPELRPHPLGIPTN
Data set [2] deals with T1, 5-HT2B (Homo sapiens, UniProt P41595). The experiment in a line: 5-HT2B antagonism functional assay. It is filed as cell-based.
T1 sequence (P41595 whole entry): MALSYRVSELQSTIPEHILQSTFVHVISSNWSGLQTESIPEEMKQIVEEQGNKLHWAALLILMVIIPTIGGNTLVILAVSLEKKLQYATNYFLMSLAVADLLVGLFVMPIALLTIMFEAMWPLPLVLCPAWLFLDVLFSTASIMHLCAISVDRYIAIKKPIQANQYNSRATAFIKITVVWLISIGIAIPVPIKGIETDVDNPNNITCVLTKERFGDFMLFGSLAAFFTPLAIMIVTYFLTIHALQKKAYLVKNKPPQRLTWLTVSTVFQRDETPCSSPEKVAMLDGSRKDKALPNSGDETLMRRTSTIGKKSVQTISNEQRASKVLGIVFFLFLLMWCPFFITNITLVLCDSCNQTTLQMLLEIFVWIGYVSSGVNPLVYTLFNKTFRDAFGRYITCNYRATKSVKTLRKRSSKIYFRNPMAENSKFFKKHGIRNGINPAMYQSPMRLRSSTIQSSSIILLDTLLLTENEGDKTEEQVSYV
The target in data set [3] is T1, 5-HT2B. Briefly: NIMH PDSP secondary binding assay, 5-HT2B.
The test system of another data set is male C57/Bl6J mice. Briefly: Drug discrimination, mice trained to discriminate 0.3 mg/kg JWH-018 from vehicle. It is filed as in vivo, mouse.
A further data set deals with GABA: PBR (Rattus norvegicus, UniProt P16257). Briefly: NIMH PDSP secondary binding assay, PBR. Further details: species or system human.
Chain of GABA: PBR (P16257 whole entry): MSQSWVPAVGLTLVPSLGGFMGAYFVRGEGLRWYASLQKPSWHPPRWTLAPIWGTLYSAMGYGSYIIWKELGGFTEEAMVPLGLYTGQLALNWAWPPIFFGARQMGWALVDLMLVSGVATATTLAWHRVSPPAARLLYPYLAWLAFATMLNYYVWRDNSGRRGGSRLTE
Data set [4] concerns male ICR mice. Briefly: FOB, cannabinoid receptor antagonism of 3 mg/kg JWH-018 effects. The conditions noted are these: 3 mg/kg JWH-018 i.v. alone, or co-administration of 3 mg/kg rimonabant i.p. It is filed as in vivo, mouse.
A further data set addresses T2, 5-HT2C (Homo sapiens, UniProt P28335).
T2 sequence (P28335 33-458): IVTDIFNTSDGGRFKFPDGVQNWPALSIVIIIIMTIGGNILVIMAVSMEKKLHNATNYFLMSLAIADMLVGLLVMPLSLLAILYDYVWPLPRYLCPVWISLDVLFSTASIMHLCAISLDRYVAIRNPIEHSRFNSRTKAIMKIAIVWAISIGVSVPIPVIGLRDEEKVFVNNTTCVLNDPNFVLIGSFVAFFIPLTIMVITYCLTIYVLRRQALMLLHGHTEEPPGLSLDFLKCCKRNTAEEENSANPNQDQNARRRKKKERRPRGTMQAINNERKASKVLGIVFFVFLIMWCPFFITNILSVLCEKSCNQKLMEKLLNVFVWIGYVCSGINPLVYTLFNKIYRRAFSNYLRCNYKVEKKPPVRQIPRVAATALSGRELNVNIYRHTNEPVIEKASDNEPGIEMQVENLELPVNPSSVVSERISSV
Briefly: NIMH PDSP secondary binding assay, 5-HT2C. The conditions noted are these: read-out: 5-HT2C binding affinity Ki; mean of 3 replications.

The nature of data set [5]: Urinary metabolite identification. It is filed as in vivo, mouse. The note with it: II = glucuronic acid conjugate; X = identified.
Setting [6] is: inhibition of hERG channels, mean of 3 replicates.
Setting [7] is: read-out: hERG Channels EC50, inhibition of hERG channels, mean of 3 replicates.
Setting [8] is: CNS Excitability domain, ↑ increase vs vehicle, ---- no significant effect.
The mark [9] stands for this setting: categorical, ---- no significant effect.
Where [10] appears, read: read-out: 5-HT2B Antagonism IC50, mean of 3 replicates.
The mark [11] stands for this setting: read-out: 5-HT2B binding affinity Ki, mean of 3 replications.
Where [12] appears, read: Autonomic Effects domain, categorical, ---- no significant effect.

Chain of hERG (Q12809 whole entry, the tested form may be a part): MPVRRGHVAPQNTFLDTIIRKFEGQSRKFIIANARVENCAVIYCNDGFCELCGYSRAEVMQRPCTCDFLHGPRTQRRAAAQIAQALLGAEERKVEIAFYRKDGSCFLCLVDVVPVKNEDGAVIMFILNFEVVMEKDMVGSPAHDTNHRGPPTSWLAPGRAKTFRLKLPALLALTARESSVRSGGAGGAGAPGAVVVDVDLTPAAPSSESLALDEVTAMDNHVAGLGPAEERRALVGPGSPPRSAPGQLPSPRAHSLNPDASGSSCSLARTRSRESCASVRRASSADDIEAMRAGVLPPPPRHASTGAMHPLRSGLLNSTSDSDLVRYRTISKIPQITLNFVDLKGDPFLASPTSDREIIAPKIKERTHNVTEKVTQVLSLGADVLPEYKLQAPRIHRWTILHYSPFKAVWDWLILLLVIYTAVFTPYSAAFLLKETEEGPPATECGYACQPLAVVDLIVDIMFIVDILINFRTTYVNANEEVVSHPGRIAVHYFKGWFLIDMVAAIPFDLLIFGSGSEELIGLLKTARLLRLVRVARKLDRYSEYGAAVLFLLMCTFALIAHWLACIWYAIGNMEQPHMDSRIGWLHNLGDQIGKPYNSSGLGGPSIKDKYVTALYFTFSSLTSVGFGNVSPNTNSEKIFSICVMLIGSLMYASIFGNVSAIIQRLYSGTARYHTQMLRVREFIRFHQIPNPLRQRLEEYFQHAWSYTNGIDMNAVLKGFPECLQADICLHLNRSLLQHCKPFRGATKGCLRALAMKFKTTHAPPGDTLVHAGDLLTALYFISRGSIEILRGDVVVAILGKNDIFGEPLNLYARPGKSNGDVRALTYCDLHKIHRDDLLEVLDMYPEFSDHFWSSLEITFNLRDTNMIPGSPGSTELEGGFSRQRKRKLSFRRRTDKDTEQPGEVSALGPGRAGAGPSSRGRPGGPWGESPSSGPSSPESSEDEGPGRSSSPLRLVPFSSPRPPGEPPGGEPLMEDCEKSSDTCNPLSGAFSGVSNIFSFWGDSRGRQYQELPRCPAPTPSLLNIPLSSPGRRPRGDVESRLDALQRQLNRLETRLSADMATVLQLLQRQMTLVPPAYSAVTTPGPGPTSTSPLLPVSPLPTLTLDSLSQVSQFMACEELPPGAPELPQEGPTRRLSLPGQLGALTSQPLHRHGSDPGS

`O=C(c1cccc2ccccc12)c1cn(CCCCCF)c2ccccc12` [AM-2201]: the “hERG Channels Emax” value on hERG (setting [6]) was determined as 70%. For the same compound, the pEC50 at hERG (setting [7]) is 5.47. For the same compound, the “FOB Home cage activity: doses with significant differences vs vehicle” value with male ICR mice [1] is given as “↓ (0.03-1) mg/kg”. In addition, the “FOB Tonus: doses with significant differences vs vehicle” value with male ICR mice [1] (setting [8]) was “↑ (0.3-1) mg/kg”. For the same compound, in the data set with male ICR mice [1] (setting [9]), the “FOB Muscle tone: doses with significant differences vs vehicle” value is given as “(0.1-1) mg/kg”, the “FOB Posture: doses with significant differences vs vehicle” value is reported as “(0.03-1) mg/kg” and the “FOB Approach response: doses with significant differences vs vehicle” value was “(0.1-1) mg/kg”. For the same compound, the negative logarithm of the Ki (pKi) at 5-HT6 is 6.16. Also, the “5-HT2B Antagonism Emax” value at 5-HT2B [2] (mean of 3 replicates) came out at 100%. For the same compound, the pIC50 on 5-HT2B [2] (setting [10]) is 4.62. Moreover, the negative-log Ki (pKi) on 5-HT2B [3] (setting [11]) was 6.72.

`CCCCCn1cc(C(=O)c2cccc3ccccc23)c2ccccc21` [JWH-018, 1-pentyl-3-(1-naphthoyl)indole] had a pEC50 at hERG of 3.63. Also, the Emax on hERG (human, stably transfected cell line expressing hERG channels) turned out to be 100%. For the same compound, the “hERG Channels Emax” value at hERG (setting [6]) is listed as “Full efficacy”. Further, the “FOB Home cage activity: doses with significant differences vs vehicle” value in the data set with male ICR mice [1] is “↓ (0.1-3) mg/kg”. Moreover, in the data set with male ICR mice [1] (setting [8]), the “FOB Clonus: doses with significant differences vs vehicle” value is recorded as “↑ (0.3) mg/kg”, the “FOB Tail elevation: doses with significant differences vs vehicle” value is recorded as “↑ (1) mg/kg” and the “FOB Tonus: doses with significant differences vs vehicle” value is on record as “↑ (1) mg/kg”. Besides, in the data set with male ICR mice [1] (setting [9]), the “FOB Forelimb placing: doses with significant differences vs vehicle” value is reported as “(3) mg/kg”, the “FOB Gait: doses with significant differences vs vehicle” value is given as “(0.1-3) mg/kg”, the “FOB Muscle tone: doses with significant differences vs vehicle” value is “(0.1-3) mg/kg” and the “FOB Posture: doses with significant differences vs vehicle” value is on record as “(0.1-3) mg/kg”. For the same compound, in the data set with male ICR mice [1] (setting [9]), the “FOB Approach response: doses with significant differences vs vehicle” value is on record as “(0.3-3) mg/kg” and the “FOB Startle response: doses with significant differences vs vehicle” value is reported as “(3) mg/kg”. The “Responding on the JWH-018-associated lever at the training dose” value with male C57/Bl6J mice (0.3 mg/kg JWH-018) is given as greater than 85%. Moreover, in the data set on male C57/Bl6J mice (1 mg/kg JWH-018, 10 mg/kg THC, JWH-073 across the dose range tested), the “Response rates compared to vehicle” value is listed as “significantly decreased response rates”. Besides, the “Substitution for the 0.3 mg/kg JWH-018 training dose” value in the data set with male C57/Bl6J mice (percentage of responses on JWH-018-associated lever, i.p.) is “fully and dose-dependently substituted”. This compound had a negative logarithm of the Ki (pKi) on GABA: PBR of 6.17. Besides, at 5-HT2B [2], the negative-log IC50 (pIC50) is 4.48. For the same compound, the Emax at 5-HT2B [2] (read-out: 5-HT2B Antagonism Emax) was 100%. Also, in the data set with male ICR mice [4], the “Muscle tone in FOB antagonism study” value was “Hypertonia”. The pKi on 5-HT2B [3] was 6.50.

For `CCCCCn1cc(C(=O)Cc2ccccc2)c2ccccc21` [JWH-167], the “hERG Channels Emax” value on hERG (setting [6]) amounted to 81%. The negative logarithm of the EC50 (pEC50) at hERG (setting [7]) was 4.86. In the data set with male ICR mice [1] (setting [12]), the “FOB Exophthalmus: doses with significant differences vs vehicle” value was “(1) mg/kg” and the “FOB Piloerection: doses with significant differences vs vehicle” value is listed as “(10-30) mg/kg”. Also, in the data set on male ICR mice [1], the “FOB Home cage activity: doses with significant differences vs vehicle” value is listed as “↓ (3-30) mg/kg”. Besides, the “FOB Tonus: doses with significant differences vs vehicle” value in the data set with male ICR mice [1] (setting [8]) was “↑ (10) mg/kg”. Further, in the data set with male ICR mice [1] (setting [9]), the “FOB Forelimb placing: doses with significant differences vs vehicle” value was “(10-30) mg/kg”, the “FOB Gait: doses with significant differences vs vehicle” value is recorded as “(3-30) mg/kg”, the “FOB Muscle tone: doses with significant differences vs vehicle” value is recorded as “(3-30) mg/kg” and the “FOB Posture: doses with significant differences vs vehicle” value was “(1-30) mg/kg”. Moreover, in the data set on male ICR mice [1] (setting [9]), the “FOB Approach response: doses with significant differences vs vehicle” value is listed as “(3-30) mg/kg” and the “FOB Startle response: doses with significant differences vs vehicle” value was “(3-30) mg/kg”. In addition, on 5-HT2C, the negative-log Ki (pKi) was 5.32. Also, on 5-HT2B [2] (mean of 3 replicates), the “5-HT2B Antagonism Emax” value is reported as 100%. The pIC50 on 5-HT2B [2] (setting [10]) was 4.32. In addition, the pKi at 5-HT2B [3] (setting [11]) was 5.90.

With `CCCCCn1cc(C(=O)c2ccc(CC)c3ccccc23)c2ccccc21` [JWH-210], on hERG (setting [6]), the “hERG Channels EC50” value is “Not active” and the “hERG Channels Emax” value is “lacked efficacy”. Further, the “FOB Exophthalmus: doses with significant differences vs vehicle” value with male ICR mice [1] (setting [12]) is “(0.3) mg/kg”. The “FOB Home cage activity: doses with significant differences vs vehicle” value in the data set on male ICR mice [1] was “↓ (0.1-3) mg/kg”. For the same compound, in the data set with male ICR mice [1] (setting [9]), the “FOB Gait: doses with significant differences vs vehicle” value was “(0.1-3) mg/kg”, the “FOB Muscle tone: doses with significant differences vs vehicle” value is recorded as “(0.3-3) mg/kg”, the “FOB Posture: doses with significant differences vs vehicle” value is “(0.1-3) mg/kg” and the “FOB Startle response: doses with significant differences vs vehicle” value is recorded as “(0.3-3) mg/kg”. Moreover, in data set [5], the “Monohydroxylation metabolite in urine, phase II” value is given as “no monohydroxyl glucuronide was observed”. Moreover, the “5-HT2B Antagonism Emax” value on 5-HT2B [2] (mean of 3 replicates) was 100%. Besides, the pIC50 on 5-HT2B [2] (setting [10]) is 2.54.
